Assay [1] is described as follows: inhibitors of TNFa-induced NFkB p65 translocation, primary screen, imaging, HUVEC, MLSMR starter and 10KST1 sets (AID 438;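 active = inhibition above 20% together with a positive visual image hit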;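 note: compound added about 3h40 before a 20 min TNFalpha stimulation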;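 for inhibition: signal is the nuclear over cytoplasmic p65 intensity ratio per well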). As to conditions: HUVEC TNFa-induced p65 nuclear translocation; cell count: measured here: nuclei count (cytotoxicity indicator), at 2.08 µM; inhibition: at 2 µM, stronger effect = higher value, 0% TNFa-plus-vehicle, 100% no-TNFa wells.
Assay [2] is described as follows: inhibitors of mutant huntingtin aggregation, primary screen, imaging, exon1htt(103Q)mCFP cells, high-content imaging (AID 483;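 active = visual image review flags a hit and inhibition of aggregation exceeds 20%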;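 note: compound exposure lasted 3 days before fixation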;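 for nuclei count: percent of the per-plate median nuclei count of sample wells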). As to conditions: exon1htt(103Q)mCFP cell line, aggregate imaging, at 2 µM; inhibition of aggregation: stronger effect = higher value; nuclei count: measured here: cell count, toxicity.
The nature of assay [3]: inhibitors of E-selectin induction by TNFa, primary screen, imaging, HUVEC, immunofluorescence, MLSMR starter and 10KST1 sets (AID 487;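 active = visually confirmed hit in the image check and inhibition above 20%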;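 for inhibition: signal is fraction of cell area covered by stained E-selectin grains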;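 for nuclei count: 100% = median nuclei count of all wells on the same plate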). To be noted: HUVEC TNFalpha-induced E-selectin immunofluorescence imaging, at 2 µM; inhibition: stronger effect = higher value; nuclei count: measured here: cell number, toxicity.
Assay [4] has as its target Voltage-gated potassium channel subunit beta-2 (Rattus norvegicus) (UniProt P62483). The experiment in a line: KvBeta enzyme negative modulators, primary screen, biochemical, NADPH fluorescence (AID 622;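 active = fluorescence slope higher than the sample average by over 3 SD, cut at about -0.22 in these data, passing the limit was not always enough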;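 note: slope of raw intensity against log time taken from 70 to 1610 s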). To be noted: recombinant KvBeta, 4-cyanobenzaldehyde reduction, at 10 µM, stronger effect = higher value.
Assay [5] has the same target. The experiment in a line: KvBeta positive modulators, primary screen, biochemical, NADPH fluorescence (AID 623;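 active = NADPH fluorescence slope more negative than the mean of all samples by about 3 SD, 99.7% confidence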;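 note: fluorescence intensity change per second fitted from 20 to 320 s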). To be noted: Recombinant KvBeta, NADPH fluorescence decrease slope, 10 min; at 10 µM; stronger effect = lower value.
In assay [6] the target is Muscarinic acetylcholine receptor M4 (Homo sapiens) (UniProt P08173). The experiment in a line: compounds altering M4/GIRK thallium flux, either direction, primary screen, M4 allosteric agonist project, cell-based, HEK293 M4/GIRK, BTC-AM (AID 625;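 active = fluorescence slope after compound addition differing from the mean of all tested samples at 99.7% confidence, mostly higher but some lower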;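 note: thallium influx through GIRK channels coupled to M4 in HEK293 cells with BTC-AM dye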). As to conditions: at 10 µM, actives lie on both sides. The gist of the method:
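Material – HEK293 cells with M4 receptor and GIRK channels · Buffer or medium – pH 7.3 thallium assay buffer · Doses – one dose, 10 µM final · Timing – cells overnight at 37 °C, BTC-AM loading 1 h, reads 2 min total · Measured by – kinetic fluorescence with BTC-AM dye · Controls – carbachol and DMSO controls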

Assay [7] in a line: inhibitors of Sendai virus-induced IRF3 signaling, primary screen, TLR/RLR signaling modifier project, cell-based, Sendai virus stimulus, luciferase, 10K MLSCN set (AID 602276).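 Note: firefly luciferase from ISG56 promoter only with Renilla not read in this screen; 0% = Sendai virus plus DMSO and 100% = medium plus DMSO without virus.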 To be noted: HEK293 RL24 IRF3 luciferase reporter, at 10 µM, stronger effect = higher value. (A reporter such as luciferase makes a cellular process visible.)
Assay [8] can be described thus: inhibitors of poly I:C-induced TLR3 signaling, primary screen, cell-based, poly I:C stimulus, luciferase, 10K MLSCN set (AID 602277;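 active = inhibition of the reporter signal at or above 50%; inactive = inhibition below 50%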). As to conditions: HEK293-TLR3 RL24 IRF3 luciferase reporter, at 10 µM, stronger effect = higher value.

The values below come from PubChem BioAssay.

The source made the active and inactive calls.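 Rule for the calls, unless noted: active = inhibition at or above 50% at 10 µM; inactive = inhibition below 50%.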

A word on the inhibition: it is the drop in the measured response relative to a control, in per cent.

Sequence of Voltage-gated potassium channel subunit beta-2 (Rattus norvegicus) (P62483 whole entry, looked up): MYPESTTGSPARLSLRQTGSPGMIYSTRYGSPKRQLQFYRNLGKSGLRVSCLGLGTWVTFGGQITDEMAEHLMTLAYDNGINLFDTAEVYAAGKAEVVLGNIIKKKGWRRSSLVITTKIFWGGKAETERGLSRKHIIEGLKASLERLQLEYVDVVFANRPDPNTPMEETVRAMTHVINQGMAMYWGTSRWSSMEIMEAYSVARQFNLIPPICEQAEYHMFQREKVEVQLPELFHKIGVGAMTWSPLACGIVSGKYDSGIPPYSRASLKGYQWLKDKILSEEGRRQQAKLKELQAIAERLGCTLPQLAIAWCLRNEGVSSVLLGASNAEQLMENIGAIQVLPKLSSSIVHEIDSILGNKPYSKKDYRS
Sequence of Muscarinic acetylcholine receptor M4 (Homo sapiens) (P08173 whole entry, looked up): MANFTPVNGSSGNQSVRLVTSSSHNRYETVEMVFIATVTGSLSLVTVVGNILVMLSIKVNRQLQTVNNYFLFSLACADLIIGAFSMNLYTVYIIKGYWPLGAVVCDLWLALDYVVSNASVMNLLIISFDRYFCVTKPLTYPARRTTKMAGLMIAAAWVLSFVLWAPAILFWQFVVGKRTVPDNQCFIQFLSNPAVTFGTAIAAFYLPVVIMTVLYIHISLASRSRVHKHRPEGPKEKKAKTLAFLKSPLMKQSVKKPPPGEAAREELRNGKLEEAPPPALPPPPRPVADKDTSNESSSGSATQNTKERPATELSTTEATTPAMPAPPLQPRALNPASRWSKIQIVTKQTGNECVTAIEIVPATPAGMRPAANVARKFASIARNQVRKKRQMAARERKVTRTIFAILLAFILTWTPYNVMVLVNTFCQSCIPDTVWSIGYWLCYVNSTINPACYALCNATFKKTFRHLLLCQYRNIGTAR

Turning to `CCCC(CCC)n1[nH]c(=O)c2c(C)cc(C)nc21`, in assay [1], the cell count was determined as 357. The inhibition in assay [1] is 3.8% (inactive); in assay [3], -29.5% (inactive); in assay [7] it was 3.13% (inactive); in assay [8], 4.22% (inactive). Moreover, the inhibition of aggregation in assay [2] was 7.5% (inactive). The figures for the nuclei count in assay [2] and in assay [3] were 105% and 114%, respectively. The fluorescence slope in assay [4] is -0.47 (inactive); in assay [6] it was 0.00554 (inactive). Further, the NADPH fluorescence slope in assay [5] was 3.6e-05 (inactive).

Take `Cc1sc2c(c1C)CN(C1CC(C)(C)NC(C)(C)C1)CN2C(=O)c1ccco1`: the cell count in assay [1] was 307. For the same molecule, the inhibition in assay [1] was 10.6% (inactive); in assay [3], -5% (inactive); in assay [7], -1.32% (inactive); in assay [8] it was -7.67% (inactive). For the same molecule, the inhibition of aggregation in assay [2] is 2% (inactive). Also, the values for the nuclei count in assay [2] and in assay [3] were 91.5% and 105%, respectively. Besides, the fluorescence slope in assay [4] was -0.377 (inactive); in assay [6] it was 0.00444 (inactive). Also, in assay [5], the NADPH fluorescence slope was -2.6e-05 (inactive).

Turning to `CC(C(=O)c1ccccc1)n1cnc2ccccc2c1=O` (centres undefined), in assay [1], the cell count came to 646. Besides, the inhibition is 6.4% (inactive) in assay [1], -0.6% (inactive) in assay [3], 1.21% (inactive) in assay [7] and 10.7% (inactive) in assay [8]. In assay [2], the inhibition of aggregation was 17.6% (inactive). The nuclei count came out at 93% in assay [2] and 96.9% in assay [3]. Also, the fluorescence slope is -0.525 (inactive) in assay [4] and 0.00459 (inactive) in assay [6]. The NADPH fluorescence slope in assay [5] was -1.2e-05 (inactive).

`O=C(NCCC1=CCCCC1)C1CCN(S(=O)(=O)c2cccc3nsnc23)CC1`: the cell count in assay [1] was 609. Also, the inhibition was 7.7% (inactive) in assay [1], -41.8% (inactive) in assay [3], 13.1% (inactive) in assay [7] and 26.5% (inactive) in assay [8]. Further, in assay [2], the inhibition of aggregation is 4.8% (inactive). Further, the nuclei count in assay [2] came out at 94.6%; in assay [3], 126%. Moreover, the values for the fluorescence slope in assay [4] and in assay [6] were -0.443 (inactive) and 0.0046 (inactive), respectively. Moreover, the NADPH fluorescence slope in assay [5] was -6e-05 (inactive).

Turning to `c1ccc(-c2cc(-c3nc(-c4ccccn4)no3)c3ccccc3n2)cc1`, the cell count in assay [1] is 469. Further, the inhibition in assay [1] was 7.6% (inactive); in assay [3] it was -171% (inactive); in assay [7], 0.406% (inactive); in assay [8] it was -37.7% (inactive). The inhibition of aggregation in assay [2] was -4.3% (inactive). Also, the nuclei count in assay [2] was 101%; in assay [3], 140%. Further, the fluorescence slope was -0.265 (inactive) in assay [4] and 0.0088 (inactive) in assay [6]. The NADPH fluorescence slope in assay [5] is -8.8e-06 (inactive).

In the case of `CCOC(=O)Nc1ccc(OC)cc1S(=O)(=O)N1CCCCC1`, in assay [1], the cell count was found to be 714. Besides, the inhibition in assay [1] is 3.3% (inactive); in assay [3], -14.6% (inactive); in assay [7], 11.7% (inactive); in assay [8] it was 17% (inactive). Moreover, the inhibition of aggregation in assay [2] is -24% (inactive). The values for the nuclei count in assay [2] and in assay [3] were 87.3% and 111%, respectively. Besides, the fluorescence slope is -0.586 (inactive) in assay [4] and 0.00355 (inactive) in assay [6]. The NADPH fluorescence slope in assay [5] was 2.6e-05 (inactive).

For `OCCn1c(CSc2nnc(-c3ccco3)n2-c2ccccc2)nc2ccc(Cl)cc21`, the cell count in assay [1] came out at 724. Moreover, the inhibition in assay [1] was 10.5% (inactive); in assay [3] it was 14.6% (inactive); in assay [7] it was 9.6% (inactive); in assay [8], 24.7% (inactive). The inhibition of aggregation in assay [2] is 6.6% (inactive). The values for the nuclei count in assay [2] and in assay [3] were 78.4% and 90.8%, respectively. Besides, the fluorescence slope is -0.574 (inactive) in assay [4] and 0.00847 (inactive) in assay [6]. In assay [5], the NADPH fluorescence slope was -3.2e-05 (inactive).

`CCOc1ccccc1NS(=O)(=O)c1c(C)noc1C`: the cell count in assay [1] is 389. Moreover, the inhibition was 5.5% (inactive) in assay [1], -3.1% (inactive) in assay [3], 0.4% (inactive) in assay [7] and 24.4% (inactive) in assay [8]. The inhibition of aggregation in assay [2] is 42.8% (inactive). Further, the nuclei count in assay [2] was determined as 97.1%; in assay [3], 111%. Further, the fluorescence slope is -0.461 (inactive) in assay [4] and 0.00758 (inactive) in assay [6]. For the same molecule, the NADPH fluorescence slope in assay [5] was 4.7e-05 (inactive).

For the molecule `Cc1csc2nc(CSc3nc4ccccc4o3)c(Br)n12`, the cell count in assay [1] turned out to be 573. The inhibition is -14.8% (inactive) in assay [1], -1.4% (inactive) in assay [3], -40% (inactive) in assay [7] and -122% (inactive) in assay [8]. For the same molecule, the inhibition of aggregation in assay [2] was -9.5% (inactive). Also, the nuclei count in assay [2] came out at 98.3%; in assay [3] it was 125%. For the same molecule, the fluorescence slope in assay [4] is -0.536 (inactive); in assay [6] it was 0.00576 (inactive). The NADPH fluorescence slope in assay [5] is 0.000171 (inactive).

On to `O=C(c1cccs1)N1CCc2ccccc21`, for which the cell count in assay [1] was 335. Further, the inhibition in assay [1] was -3.8% (inactive); in assay [3] it was -59.6% (inactive); in assay [7], -42% (inactive); in assay [8] it was -100% (inactive). Besides, the inhibition of aggregation in assay [2] is 5% (inactive). Besides, the nuclei count in assay [2] came out at 104%; in assay [3] it was 111%. For the same molecule, the fluorescence slope in assay [4] was -0.511 (inactive); in assay [6] it was 0.00554 (inactive). Besides, in assay [5], the NADPH fluorescence slope is -5e-05 (inactive).

Turning to `Cc1cc(C)cc(OCCCC(=O)O)c1`, the cell count in assay [1] was determined as 254. The inhibition in assay [1] is 9.4% (inactive); in assay [3] it was -45% (inactive); in assay [7], -0.0954% (inactive); in assay [8], 17.4% (inactive). The inhibition of aggregation in assay [2] is 12.3% (inactive). In addition, the figures for the nuclei count in assay [2] and in assay [3] were 118% and 94.2%, respectively. The fluorescence slope was -0.531 (inactive) in assay [4] and 0.00463 (inactive) in assay [6]. In addition, in assay [5], the NADPH fluorescence slope is -4.2e-05 (inactive).

With `Cc1cccc(C)c1OCc1nnc2c3cnn(C)c3ncn12`, in assay [1], the cell count was 456. In addition, the inhibition in assay [1] is 8.1% (inactive); in assay [3], -299% (inactive); in assay [7], -9.31% (inactive); in assay [8] it was -26.9% (inactive). In addition, the inhibition of aggregation in assay [2] is -5.7% (inactive). Moreover, the nuclei count in assay [2] worked out at 97.5%; in assay [3] it was 125%. In addition, the fluorescence slope in assay [4] was -0.533 (inactive); in assay [6], 0.0037 (inactive). Besides, the NADPH fluorescence slope in assay [5] was -0.000169 (inactive).

Regarding `CCOC(=O)c1cnc(-n2nc(C)cc2C)nc1Nc1ccc(N(C)C)cc1`, the cell count in assay [1] was found to be 603. For the same molecule, the inhibition in assay [1] was -15.5% (inactive); in assay [3] it was -51.8% (inactive); in assay [7] it was 4.06% (inactive); in assay [8], 4.11% (inactive). In assay [2], the inhibition of aggregation is 30.6% (inactive). Besides, the nuclei count in assay [2] came to 84%; in assay [3], 88.2%. Besides, the fluorescence slope in assay [4] was -0.574 (inactive); in assay [6], 0.00563 (inactive). Moreover, in assay [5], the NADPH fluorescence slope is -4.7e-05 (inactive).

On to `CCCC(=O)Nc1ccccc1NC(=O)CCC`, for which the cell count in assay [1] is 353. For the same molecule, the inhibition in assay [1] was -5.6% (inactive); in assay [3] it was -23.8% (inactive); in assay [7], 14.4% (inactive); in assay [8], 15.4% (inactive). In addition, the inhibition of aggregation in assay [2] was -10.5% (inactive). Moreover, the nuclei count in assay [2] is 103%; in assay [3], 109%. Further, the fluorescence slope in assay [4] is -0.434 (inactive); in assay [6], 0.00516 (inactive). The NADPH fluorescence slope in assay [5] is -6e-05 (inactive).
